The source of these data is ChEMBL document CHEMBL2086324, “Synthesis and antimalarial activity of new haemanthamine-type derivatives” (Bioorg Med Chem, 2012).

Each structure is given as a SMILES string.

This assay has as its system Plasmodium falciparum. Description: Antiplasmodial activity against chloroquine-sensitive Plasmodium falciparum F-32 Tanzania assessed as inhibition of parasitemia after 3 days. It is filed as functional, organism-based. Conditions: 72 h. In short, it runs like this: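 P. falciparum grown in glucose-enriched RPMI 1640 with 10% human serum, 37 °C. After 24 h the medium was replaced with fresh medium containing compound in DMSO at 0.1, 1 and 10 µg/mL, and incubation continued 48 h. Parasitemia was counted by blood smear per well on day 3 against control. IC50 was read graphically from concentration vs percent inhibition. Chloroquine 0.04 µM served as positive control.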

Regarding `C=Cc1ccc(C(=O)O[C@@H]2CN3Cc4cc5c(cc4[C@]24C=C[C@@H](OC)C[C@H]34)OCO5)cc1`, the IC50 was more than 100 µM.
As for `CO[C@@H]1C=C[C@]23/C(=N/O)CN(Cc4cc5c(cc42)OCO5)[C@H]3C1`, the figure is 95.5 µM; as for `COC(C(=O)O[C@@H]1C=C[C@@]23c4cc5c(cc4CN(C[C@H]2OC(=O)C(OC)c2ccccc2)[C@H]3C1)OCO5)c1ccccc1` (stereo partly specified), 5.1 µM; as for `CC(=O)O[C@@H]1C=C[C@@]23c4cc5c(cc4CN(C[C@H]2OC(C)=O)[C@H]3C1)OCO5`, more than 100 µM.
As for `CO[C@H]1C[C@@H]2N3Cc4cc5c(cc4[C@@]2([C@H](O)C3)[C@@H](Br)[C@@H]1Br)OCO5`, the figure is 6.5 µM; as for `CN(C=O)Cc1cc2c(cc1-c1ccc(O)cc1)OCO2`, 73.4 µM; as for `CC(C)C(=O)O[C@@H]1C=C[C@@]23c4cc5c(cc4CN(C[C@H]2OC(=O)C(C)C)[C@H]3C1)OCO5`, 7 µM.
As for `Oc1cc2c(cc1O)[C@@]13C=C[C@@H](O)C[C@@H]1N(C2)C[C@H]3O`, the IC50 stood at 13.4 µM.
As to `O=C(O[C@@H]1C=C[C@@]23c4cc5c(cc4CN(C[C@H]2OC(=O)c2cccnc2)[C@H]3C1)OCO5)c1cccnc1`, the IC50 worked out at 0.8 µM.
Take `CO[C@@H]1C=C[C@@]23c4cc5c(cc4C(OC(C)=O)N(C[C@H]2OC(C)=O)[C@H]3C1)OCO5` (stereo partly specified): the IC50 came out at 52.3 µM.
For `CO[C@@H]1C=C[C@@]23c4cc5c(cc4C(OC(=O)c4cccnc4)N(C[C@H]2O)[C@H]3C1)OCO5` (stereo partly specified) the value was 7.1 µM; for `CO[C@@H]1C=C[C@@]23c4cc5c(cc4C[N+]([O-])(C[C@H]2O)[C@H]3C1)OCO5`, more than 100 µM.
As for `CO[C@@H]1CC[C@@]23c4cc5c(cc4CN(C[C@H]2O)[C@H]3C1)OCO5`, the figure is 9.9 µM; as for `CCN(C=O)Cc1cc2c(cc1-c1ccc(O)cc1)OCO2`, more than 100 µM.
As to `O[C@@H]1C=C[C@]23CCN(Cc4cc5c(cc42)OCO5)[C@H]3C1` [VITTATINE], the IC50 is 7.3 µM.
For `CO[C@@H]1C=C[C@]23C(=O)CN(Cc4cc5c(cc42)OCO5)[C@H]3C1` the value was 73.5 µM; for `Oc1cc2c(cc1O)[C@@]13C=C[C@@H](O)C[C@@H]1N(C[C@H]3O)C2O` (stereo partly specified), 72.1 µM.
Turning to `C1=C[C@@]23c4cc5c(cc4CN4C[C@H]2O[C@@H]1C[C@H]43)OCO5` [APOHAEMANTHAMINE], the IC50 amounted to 92.9 µM.
For `CO[C@@H]1C=C[C@@]23c4cc5c(cc4CN(C[C@H]2OC(C)=O)[C@H]3C1)OCO5` the value was 75.8 µM.
As for `OC1c2cc3c(cc2[C@@]24C=C[C@H]5C[C@@H]2N1C[C@H]4O5)OCO3` (stereo partly specified), the figure is 84.2 µM; as for `CO[C@@H]1C=C[C@]23c4cc5c(cc4CN([C@H]2C1)[C@H]1O[C@H]13)OCO5`, 1.6 µM.
With `CO[C@@H]1C=C[C@@]2(c3cc4c(cc3C=O)OCO4)C(=O)C=N[C@H]2C1`, the IC50 was 76.6 µM.
As for `CO[C@@H]1C=C[C@@]23c4cc5c(cc4C(OC(=O)c4ccc(Br)cc4)N(C[C@H]2OC(=O)c2ccc(Br)cc2)[C@H]3C1)OCO5` (stereo partly specified), the figure is 2.9 µM; as for `CO[C@H]1C[C@@H]2N3Cc4cc5c(cc4[C@@]2([C@H](O)C3)[C@@H](O)[C@@H]1Br)OCO5`, 62.6 µM; as for `CO[C@@H]1C=C[C@@]23c4cc5c(cc4CN(C[C@H]2OC(=O)c2cccnc2)[C@H]3C1)OCO5`, 51.7 µM.
In the case of `COC1c2cc3c(cc2[C@@]24C=C[C@@H](OC)C[C@@H]2N1C[C@H]4O)OCO3` (stereo partly specified), the IC50 is 75.5 µM.
For `O[C@@H]1C=C[C@@]23c4cc5c(cc4CN(C[C@H]2O)[C@H]3C1)OCO5` the value was 13.2 µM; for `COc1cc2c(cc1O)CN1CC[C@@]23C=CC(O)C[C@H]13` (stereo partly specified), 91.5 µM; for `CO[C@@H]1C=C[C@@]23c4cc5c(cc4CN(C[C@H]2OC(=O)C(C)C)[C@H]3C1)OCO5`, 56.6 µM.
For the compound `CO[C@@H]1C=C[C@@]23c4cc5c(cc4CN(C[C@@H]2O)[C@H]3C1)OCO5` [(+)-HAEMANTHAMINE], the IC50 was determined as 1.3 µM.
As to `C=CC(=O)O[C@@H]1CN2Cc3cc4c(cc3[C@]13C=C[C@@H](OC)C[C@H]23)OCO4`, the IC50 worked out at 8.4 µM.
Consider `CO[C@H]1C[C@@H]2N3Cc4cc5c(cc4[C@@]2([C@H](O)C3)[C@@H](Br)[C@@H]1O)OCO5`, for which the IC50 amounted to 72.6 µM.
For `CO[C@@H]1C=C[C@@]23c4cc5c(cc4C(OC(=O)C(C)C)N(C[C@H]2OC(=O)C(C)C)[C@H]3C1)OCO5` (stereo partly specified), the IC50 was determined as 52.5 µM.
Turning to `CO[C@@H]1C=C[C@@]23c4cc5c(cc4[C@@H](O)N(C[C@H]2O)[C@H]3C1)OCO5` [HAEMANTHIDINE], the IC50 is 1.2 µM.
As for `O=C(O[C@@H]1C=C[C@@]23c4cc5c(cc4CN(C[C@H]2OC(=O)c2ccc(Br)cc2)[C@H]3C1)OCO5)c1ccc(Br)cc1`, the figure is 3 µM; as for `CO[C@@H]1C=C[C@@]23c4cc5c(cc4CN(C[C@H]2OC(=O)c2ccc(Br)cc2)[C@H]3C1)OCO5`, 43.3 µM.
